Screening results as filed in PubChem BioAssay.
RanGTP-Imp inh = inhibitors of RanGTP-importin-beta interaction, primary screen, biochemical, FRET, CFP-Ran, YFP-importin-beta, homogeneous; cell-free CFP-Ran/YFP-importin-beta FRET ratio; inhibition, % (concentration not given with the values); 300,000 compounds, 1.1% hits;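 active = more than half of the replicate wells show a fall in the fluorescence ratio signal beyond about 16%, limit read from the data, passing the limit was not always enough; inconclusive = exactly half of the replicate wells pass the set limit; inactive = fewer than half of replicates pass the limit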
MEX-5 binding = C. elegans MEX-5 TCR-2 RNA binding activity; Q9XUB2; MEX-5/FITC-TCR2 RNA binding, fluorescence polarization; stronger effect = lower value; activity score (negative = inhibition of binding), % at 10 µM; 300,000 compounds, 0.38% hits; AID 1832;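 active = inhibition past about -25% in most replicates, and total fluorescence under double the plate's negative control median, limit read from the data; inconclusive = replicates evenly split on the limit, or fluorescence at least double controls; inactive = too little inhibition in most replicates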
Target sequence (Q9XUB2 whole entry, looked up): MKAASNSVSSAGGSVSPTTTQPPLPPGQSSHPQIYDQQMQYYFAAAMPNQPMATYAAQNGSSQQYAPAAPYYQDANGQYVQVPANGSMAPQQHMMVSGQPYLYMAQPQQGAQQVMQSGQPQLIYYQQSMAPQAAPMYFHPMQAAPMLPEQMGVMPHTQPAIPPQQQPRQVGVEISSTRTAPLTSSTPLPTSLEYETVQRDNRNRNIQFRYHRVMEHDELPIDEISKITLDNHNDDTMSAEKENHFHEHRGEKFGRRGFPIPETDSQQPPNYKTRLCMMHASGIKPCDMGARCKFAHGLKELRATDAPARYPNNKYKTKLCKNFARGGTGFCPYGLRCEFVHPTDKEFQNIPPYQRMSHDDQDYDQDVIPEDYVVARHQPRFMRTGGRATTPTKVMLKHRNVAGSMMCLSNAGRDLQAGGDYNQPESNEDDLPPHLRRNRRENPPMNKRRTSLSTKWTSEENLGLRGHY
Runt-CBFb FRET = Runt domain-CBFb interaction inhibition; Cerulean-Runt/Venus-CBFb FRET ratio 530/480, 1 h; inhibition, % at 20 µM; 220,000 compounds, 0.46% hits; AID 1496;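 active = inhibition over about 50% at 20 µM in the single-dose screen, limit read from the data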
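Assay system: Cerulean-tagged RUNX1 Runt domain (FRET donor) fusion protein / Amount: 100 nM each of Venus-CBFb and Cerulean-Runt domain / Medium: Tris buffer pH 7.5 with salts and BSA / Also added: Venus-CBFb 100 nM / Schedule: 1 h complex formation plus 1 h compound treatment, room temperature / Signal: FRET fluorescence / Read-out: loss of energy transfer signal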
LANA-H2B inh = blocks KSHV LANA binding to histone H2A/H2B. 320,000 compounds, 0.6% hits. Q9QR71. inhibition, % (no concentration beside the values). cell-free LANA-H2A/H2B peptide, fluorescence polarization; in the data active = inhibition mostly above about 10%, no sharp cut-off; inactive = mostly below about 6.7%
EBV gp42 block = inhibitors of Epstein-Barr virus glycoprotein 42; Q1HVG2; Fluorescence polarization binding assay, mP read-out; inhibition, % (tested at 21.74 µM); 220,000 compounds, 0.42% hits; AID 1085; in the data active = inhibition above about 50%
Runt-SMMHC FRET = inhibitors of human RUNX1 Runt domain binding to CBFb-SMMHC; Q01196+Q13951; inhibition, % at 20 µM; Cerulean-Runt/Venus-CBFb-SMMHC FRET ratio 530/480, 1 h; 220,000 compounds, 0.74% hits;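 active = mean inhibition across duplicate retests at 20 µM reaching about 50%, limit read from the data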;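 also: inhibitors lower the FRET ratio by blocking Runt binding to CBFb-SMMHC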
Runt-CBFb TRFRET = disrupts human RUNX1 Runt domain binding to CBFb; shares compounds with Runt-CBFb FRET; TR-FRET RUNX1 Runt domain-CBFb binding; inhibition, % at 20 µM; 480 compounds, 20% hits; AID 1502; in the data active = inhibition above about 40%
Numbers stand for hits; 0 = inactive; ? = inconclusive; - = no result shown. The list is not random: actives were taken first. Their share in the collection is about 2.4%.

SMILES	RanGTP-Imp inh	MEX-5 binding	Runt-CBFb FRET	LANA-H2B inh	EBV gp42 block	Runt-SMMHC FRET	Runt-CBFb TRFRET
COCCNC(=O)c1c(N)n(-c2cccc(C)c2)c2nc3ccccc3nc12	97	0	60	0	0	79	0
O=C(OCC(=O)N1CCC(Cc2ccccc2)CC1)c1cncc(Br)c1	-	-	-	0	-	-	-
CCCCCCCC(=O)OCC(O)CO (configuration not stated)	0	0	0	0	0	0	-
CN1c2ccsc2C(O)=C(C(=S)Nc2ccccc2)S1(=O)=O	89	0	53	0	0	91	0
O=C(Nc1ccc(N2C(=O)C3C4C=CC(C4)C3C2=O)cc1Cl)c1cccs1 (configuration not stated)	0	0	0	0	0	0	-
CN1CCc2cccc3c2[C@H]1Cc1ccc(O)c(O)c1-3	0	-84.3	73.3	0	0	-	0
Nc1c(C(=O)NCCN2CCOCC2)c2nc3ccccc3nc2n1CCc1ccccc1F	93	0	70	0	0	61	0
Cc1nc(SCC(=O)Nc2ccccn2)n[nH]1	0	0	0	0	0	0	-
CCn1c(CCc2ccccc2)nc2ccccc21	?	0	-	0	-	-	-
O=S(=O)(Nc1ccc(-c2nc3cccnc3s2)cc1)c1ccccc1F	0	0	80.8	0	0	146.1	0
O=C1CC(N2CCC(O)(c3ccc(Cl)cc3)CC2)C(=O)N1Cc1ccc(N2CCCC2=O)cc1 (configuration not stated)	0	0	66	0	0	0	0
CCC(=O)/C=C1/Sc2ccccc2N1CC	0	0	54.7	0	0	0	0
Cc1nc(SCCC(=O)O)c2cc(-c3ccccc3)sc2n1	0	0	-	0	-	-	-
CCCCNC(=O)N1CCCN(c2ccc(C#N)cn2)CC1	0	0	-	0	-	-	-
O=C1OC(c2ccccc2)=N/C1=C\C=C\c1ccccc1[N+](=O)[O-]	0	0	74	12	0	0	0
C1CCN(CCCNC2C3CC4CC(C3)CC2C4)C1 (configuration not stated)	?	0	0	0	0	0	-
Cc1ccc(NC(=O)CC(C)CC2=NS(=O)(=O)c3ccccc3N2)cc1 (configuration not stated)	0	0	-	0	-	-	-
Cc1c(CC(=O)O)c(=O)oc2cc3occ(-c4ccc(F)cc4)c3cc12	0	0	-	0	-	-	-
COc1ccc(N2C(=O)C(Cl)=C(Oc3cccc(OC)c3)C2=O)cc1	-	0	57	0	0	0	43
Cc1c(Br)c([N+](=O)[O-])nn1CCCC(=O)NC(C)c1ccccc1 (configuration not stated)	0	0	0	0	0	0	-
CC(C)(C)OC(=O)N1CCC(C(=O)N2CCOCC2)CC1	0	0	84	0	0	0	0
COc1ccc(OC)c2c1C(=O)C(Cl)=C(Cl)C2=O	0	0	68	0	0	66	0
Oc1ccc(O)c(Cc2nc3ccccc3s2)c1	0	0	51	0	0	0	43
CC(C)Cn1c(N)c(C(=O)NCC2CCCO2)c2nc3ccccc3nc21 (configuration not stated)	82	0	52	0	0	58	0
CC(C)(C)c1cc(C(=S)N2CCN(CCO)CC2)cc(C(C)(C)C)c1O	?	0	51.8	0	0	0	0
SMILES	RanGTP-Imp inh	MEX-5 binding	Runt-CBFb FRET	LANA-H2B inh	EBV gp42 block	Runt-SMMHC FRET	Runt-CBFb TRFRET
Cc1ccc(CSc2ccc(-c3ccco3)nn2)cc1	0	0	56	0	0	0	0
CCCCNC(=S)N(CCO)Cc1cc2cc3c(cc2[nH]c1=O)OCCO3	0	0	-	0	-	-	-
Nc1nn2c(-c3ccccc3)cc(=O)[nH]c2c1N=Nc1ccc(O)cc1	0	0	0	0	0	0	-
OCCN1CCN(C(=S)c2ccc(Cl)cc2)CC1	0	0	53.1	0	0	0	0
CC(=O)Nc1nc(C)c(C(C)C)s1	0	0	0	0	0	0	-
O=C(Cc1ncon1)Nc1ccc(F)c(F)c1F	0	0	0	0	0	0	-
CCCCc1ccc(NC(=S)N2CCCC2)cc1	-	-	-	0	-	-	-
O=C(O[C@@H]1OC2COC(=O)c3cc(O)c(O)c(O)c3-c3c(cc(O)c(O)c3O)C(=O)O[C@@H]([C@H]1O)[C@@H]2O)c1cc(O)c(O)c(O)c1	0	-67	57	0	0	0	67
O=S(=O)(Nc1ccc(-c2nc3cccnc3s2)cc1)c1ccc(Cl)s1	?	0	67.7	0	0	-	0
O=C(O)c1cc2c(ccc3ccccc32)oc1=O	0	0	0	0	0	0	-
COc1ccc(-c2nc(=S)[nH][nH]2)cc1OC	0	0	51.4	0	0	0	0
NS(=O)(=O)c1ccc(NC(=S)N2CCN(c3cccc(Cl)c3)CC2)cc1	0	0	52	0	0	0	58
CCOc1ccc(S(=O)(=O)N2CCCCC2)cc1NC(=O)CN1C(=O)NC(C)(c2ccc(C)cc2)C1=O (configuration not stated)	?	0	-	0	-	-	-
O=C(c1ccccc1F)N1CCN(c2ccc([N+](=O)[O-])c(NCC3CCCO3)c2)CC1 (configuration not stated)	?	0	0	0	0	0	-
Cc1ccc(S(=O)(=O)Nc2ccc3c(c2)C(=O)N([C@H](C)CO)C[C@H](C)[C@@H](CN(C)Cc2ccccc2)O3)cc1	-	-	-	0	-	-	-
CNC(=S)N(Cc1cc2ccc(OC)cc2[nH]c1=O)CC1CCCO1 (configuration not stated)	0	0	63.0	0	0	0	0
N=c1oc2ccc3ccccc3c2cc1-c1nnc2n1CCCCC2	-	-	51.8	0	0	107.5	0
O=[N+]([O-])c1ccc(Cl)c(-c2ccc(/C=N/n3cnnc3)o2)c1	0	0	-	0	-	-	-
O=C(/C=C/c1cccc2ccccc12)NCCC1=CCCCC1	0	0	0	0	0	0	-
COc1cc(C(=O)NNC(=O)C2CCCC2)cc(OC)c1OC	0	0	-	0	-	-	-
Cc1ccccc1C(=O)NNC(=O)c1ccncc1	0	0	-	0	-	-	-
CC(=O)Nc1ccc(S(=O)(=O)Nc2nc3cc4c(cc3nc2Cl)OCCO4)cc1	0	0	51	0	0	75	0
Cc1nc2ccccn2c1-c1ccnc(=S)[nH]1	0	0	59.8	0	0	0	0
COC(=O)c1ccc(NC(=O)CSc2nn3c(=O)c(C)nnc3s2)cc1	0	0	-	0	-	-	-
Clc1ccc(CSc2ccc(-c3ccco3)nn2)cc1	0	0	56	0	0	0	52
O=C(CCSc1ccccn1)c1ccccc1	0	0	59	0	0	0	0
Cc1ccn(-c2cc(O)c(-n3ccc(C)n3)cc2O)n1	0	0	64	0	0	0	0
